Molecules are shown by their SMILES. Values after ≈ are worked out from the molar mass of the structure shown. Active and inactive are the calls of the source.

The subject of one test is Enterococcus faecium. Kind of test: Antimicrobial activity against vancomycin-resistant Enterococcus faecium ATCC 700221 assessed as bacterial growth inhibitions by CLSI protocol based microdilution method. It counts as functional.
Test [1] concerns Staphylococcus aureus. Kind of test: Antimicrobial activity against methicillin-resistant Staphylococcus aureus ATCC 33591 assessed as bacterial growth inhibitions by CLSI protocol based microdilution method. It counts as functional. For orientation: In broth dilution the organism is exposed to a series of concentrations in liquid medium.
Test [2] deals with Staphylococcus aureus. Briefly: Antimicrobial activity against methicillin-susceptible Staphylococcus aureus ATCC 25923 assessed as bacterial growth inhibitions by CLSI protocol based microdilution method. It counts as functional.
Test [3] relates to Staphylococcus aureus. Kind of test: Antimicrobial activity against methicillin-resistant Staphylococcus aureus ATCC 33592 assessed as bacterial growth inhibitions by CLSI protocol based microdilution method. The format is functional.
The next test relates to Bacillus subtilis. Kind of test: Antimicrobial activity against Bacillus subtilis ATCC 6623 assessed as bacterial growth inhibitions by CLSI protocol based microdilution method. It counts as functional. The method, boiled down:
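Broth microdilution starting at 50 µg/ml with 2-fold serial dilutions; run in triplicate.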

Another test deals with Enterococcus faecalis. Briefly: Antimicrobial activity against vancomycin-susceptible Enterococcus faecalis ATCC 29212 assessed as bacterial growth inhibitions by CLSI protocol based microdilution method.
For test [4], the system named is Staphylococcus aureus. Briefly: Antimicrobial activity against antibiotic-resistant Staphylococcus aureus BM-2312 assessed as bacterial growth inhibitions by CLSI protocol based microdilution method. The format is functional.
For test [5], the system named is Staphylococcus aureus. Briefly: Antimicrobial activity against methicillin-resistant Staphylococcus aureus ATCC 700699 assessed as bacterial growth inhibitions by CLSI protocol based microdilution method. It counts as functional.
Test [6] relates to Staphylococcus epidermidis. Kind of test: Antimicrobial activity against methicillin-resistant Staphylococcus epidermidis ATCC 700296 assessed as bacterial growth inhibitions by CLSI protocol based microdilution method. It counts as functional.

For `O=C(O)c1ccc(-n2cc(CNc3cc(F)c(C(F)(F)F)cc3F)c(-c3ccc(C(F)(F)F)cc3)n2)cc1`, the MIC (commonly the smallest concentration in the dilution series that meets the test's criterion for growth inhibition) with Enterococcus faecium is 0.78 µg/mL (≈ 1.44 µM); with Staphylococcus aureus [1] it was 0.78 µg/mL (≈ 1.44 µM); in the test with Staphylococcus aureus [2], 0.78 µg/mL (≈ 1.44 µM); in the test on Staphylococcus aureus [3], 0.78 µg/mL (≈ 1.44 µM); with Bacillus subtilis, 0.78 µg/mL (≈ 1.44 µM); with Enterococcus faecalis, 1.56 µg/mL (≈ 2.88 µM). For the same compound, the MIC with Staphylococcus aureus [4] and with Staphylococcus aureus [5] was 0.78 µg/mL (≈ 1.44 µM) throughout.

For the compound `O=C(O)c1ccc(-n2cc(CNc3ccc(F)c(F)c3F)c(-c3ccc(C(F)(F)F)cc3)n2)cc1`, the MIC with Enterococcus faecium amounted to 3.12 µg/mL (≈ 6.35 µM); with Staphylococcus aureus [1], 1.56 µg/mL (≈ 3.17 µM); in the test with Staphylococcus aureus [2] it was 1.56 µg/mL (≈ 3.17 µM); in the test on Staphylococcus aureus [3], 1.56 µg/mL (≈ 3.17 µM); with Bacillus subtilis it was 0.78 µg/mL (≈ 1.59 µM); in the test on Staphylococcus aureus [4], 1.56 µg/mL (≈ 3.17 µM). In addition, the MIC in the test on Staphylococcus aureus [5] was determined as 1.56 µg/mL (≈ 3.17 µM); in test [6], 3.12 µg/mL (≈ 6.35 µM). For the same compound, in the test with Enterococcus faecalis, the MIC entry was “inactive”.

Regarding `O=C(O)c1ccc(-n2cc(CNc3cc(Cl)cc(Cl)c3)c(-c3ccc(C(F)(F)F)cc3)n2)cc1`, the MIC in the test on Enterococcus faecium amounted to 0.78 µg/mL (≈ 1.54 µM); in the test with Staphylococcus aureus [1], 0.78 µg/mL (≈ 1.54 µM); with Staphylococcus aureus [2], 0.78 µg/mL (≈ 1.54 µM); in the test on Staphylococcus aureus [3], 0.78 µg/mL (≈ 1.54 µM); with Bacillus subtilis it was 0.78 µg/mL (≈ 1.54 µM); with Enterococcus faecalis it was 1.56 µg/mL (≈ 3.08 µM). Moreover, the MIC (with Staphylococcus aureus [4]; in the test with Staphylococcus aureus [5]; in test [6]) was 0.78 µg/mL (≈ 1.54 µM) throughout.

For `O=C(O)c1ccc(-n2cc(CNc3cc(F)c(C(F)(F)F)c(F)c3)c(-c3ccc(C(F)(F)F)cc3)n2)cc1`, the MIC in the test on Enterococcus faecium stood at 6.25 µg/mL (≈ 11.5 µM); in the test with Staphylococcus aureus [1], 1.56 µg/mL (≈ 2.88 µM); in the test on Staphylococcus aureus [2], 1.56 µg/mL (≈ 2.88 µM); in the test on Staphylococcus aureus [3] it was 1.56 µg/mL (≈ 2.88 µM); in the test with Bacillus subtilis, 0.78 µg/mL (≈ 1.44 µM); in the test on Enterococcus faecalis, 12.5 µg/mL (≈ 23.1 µM). The MIC came to 1.56 µg/mL (≈ 2.88 µM) with Staphylococcus aureus [4], 1.56 µg/mL (≈ 2.88 µM) in the test on Staphylococcus aureus [5] and 3.12 µg/mL (≈ 5.76 µM) in [6].

Regarding `O=C(O)c1ccc(-n2cc(CNc3ccc(C(=O)O)c(C(F)(F)F)c3)c(-c3ccc(C(F)(F)F)cc3)n2)cc1`, the MIC result with Enterococcus faecium, in the test with Staphylococcus aureus [1], in the test on Staphylococcus aureus [3], in the test on Bacillus subtilis, with Enterococcus faecalis and in the test on Staphylococcus aureus [5] was “inactive” throughout. The MIC (with Staphylococcus aureus [2]; in the test on Staphylococcus aureus [4]; in test [6]) was 50 µg/mL (≈ 91 µM) in each case.

As for `O=C(O)c1ccc(-n2cc(CNc3cc(Cl)ccc3Cl)c(-c3ccc(C(F)(F)F)cc3)n2)cc1`, the MIC in the test with Enterococcus faecium was 0.78 µg/mL (≈ 1.54 µM); in the test with Staphylococcus aureus [1], 0.78 µg/mL (≈ 1.54 µM); with Staphylococcus aureus [2], 0.78 µg/mL (≈ 1.54 µM); with Staphylococcus aureus [3] it was 0.78 µg/mL (≈ 1.54 µM); in the test with Bacillus subtilis, 0.78 µg/mL (≈ 1.54 µM); with Enterococcus faecalis, 3.12 µg/mL (≈ 6.16 µM). In addition, the MIC was found to be 0.78 µg/mL (≈ 1.54 µM) in the test with Staphylococcus aureus [4], 0.78 µg/mL (≈ 1.54 µM) in the test on Staphylococcus aureus [5] and 1.56 µg/mL (≈ 3.08 µM) in test [6].

As for `Cc1ccc(NCc2cn(-c3ccc(C(=O)O)cc3)nc2-c2ccc(C(F)(F)F)cc2)cc1Cl`, the MIC came to 0.78 µg/mL (≈ 1.61 µM) in the test on Enterococcus faecium; 0.78 µg/mL (≈ 1.61 µM) in the test with Staphylococcus aureus [1]; 0.78 µg/mL (≈ 1.61 µM) in the test on Staphylococcus aureus [2]; 0.78 µg/mL (≈ 1.61 µM) with Staphylococcus aureus [3]; 0.78 µg/mL (≈ 1.61 µM) in the test with Bacillus subtilis; 3.12 µg/mL (≈ 6.42 µM) in the test on Enterococcus faecalis. In addition, the MIC was found to be 0.78 µg/mL (≈ 1.61 µM) in the test on Staphylococcus aureus [4], 0.78 µg/mL (≈ 1.61 µM) in the test with Staphylococcus aureus [5] and 1.56 µg/mL (≈ 3.21 µM) in test [6].

Turning to `O=C(O)c1ccc(-n2cc(CNc3ccc(N4CCOCC4)c(C(F)(F)F)c3)c(-c3ccc(C(F)(F)F)cc3)n2)cc1`, the MIC in the test with Enterococcus faecium came to 0.78 µg/mL (≈ 1.32 µM); in the test with Staphylococcus aureus [1], 0.78 µg/mL (≈ 1.32 µM); with Staphylococcus aureus [2] it was 0.78 µg/mL (≈ 1.32 µM); in the test with Staphylococcus aureus [3] it was 0.78 µg/mL (≈ 1.32 µM); in the test with Bacillus subtilis it was 0.78 µg/mL (≈ 1.32 µM); in the test on Enterococcus faecalis, 1.56 µg/mL (≈ 2.64 µM). Moreover, the figures for the MIC (in the test with Staphylococcus aureus [4]; with Staphylococcus aureus [5]; in test [6]) were 1.56 µg/mL (≈ 2.64 µM), 0.78 µg/mL (≈ 1.32 µM) and 1.56 µg/mL (≈ 2.64 µM), respectively.

As for `O=C(O)c1ccc(-n2cc(CNc3cccc(F)c3)c(-c3ccc(C(F)(F)F)cc3)n2)cc1`, the MIC stood at 6.25 µg/mL (≈ 13.7 µM) in the test on Enterococcus faecium; 3.12 µg/mL (≈ 6.85 µM) in the test on Staphylococcus aureus [1]; 3.12 µg/mL (≈ 6.85 µM) in the test on Staphylococcus aureus [2]; 3.12 µg/mL (≈ 6.85 µM) with Staphylococcus aureus [3]; 1.56 µg/mL (≈ 3.43 µM) with Bacillus subtilis; 25 µg/mL (≈ 54.9 µM) with Enterococcus faecalis. Besides, the MIC in the test on Staphylococcus aureus [4] is 3.12 µg/mL (≈ 6.85 µM); with Staphylococcus aureus [5] it was 3.12 µg/mL (≈ 6.85 µM); in test [6], 6.25 µg/mL (≈ 13.7 µM).

For `O=C(O)c1ccc(-n2cc(CNc3cccc(C(F)(F)F)c3)c(-c3ccc(C(F)(F)F)cc3)n2)cc1`, the MIC with Enterococcus faecium stood at 1.56 µg/mL (≈ 3.09 µM); in the test with Staphylococcus aureus [1], 0.78 µg/mL (≈ 1.54 µM); in the test with Staphylococcus aureus [2] it was 1.56 µg/mL (≈ 3.09 µM); in the test with Staphylococcus aureus [3] it was 0.78 µg/mL (≈ 1.54 µM); in the test on Bacillus subtilis, 0.78 µg/mL (≈ 1.54 µM); with Enterococcus faecalis it was 6.25 µg/mL (≈ 12.4 µM). The minimum inhibitory concentration (MIC) in the test on Staphylococcus aureus [4] stood at 1.56 µg/mL (≈ 3.09 µM); in the test on Staphylococcus aureus [5], 0.38 µg/mL (≈ 0.752 µM); in test [6], 1.56 µg/mL (≈ 3.09 µM).

As to `O=C(O)c1ccc(-n2cc(CNc3cccc(Br)c3)c(-c3ccc(C(F)(F)F)cc3)n2)cc1`, the MIC in the test on Enterococcus faecium stood at 1.56 µg/mL (≈ 3.02 µM); with Staphylococcus aureus [1] it was 0.78 µg/mL (≈ 1.51 µM); with Staphylococcus aureus [2], 0.78 µg/mL (≈ 1.51 µM); in the test on Staphylococcus aureus [3], 0.78 µg/mL (≈ 1.51 µM); in the test with Bacillus subtilis, 0.78 µg/mL (≈ 1.51 µM); in the test on Enterococcus faecalis, 6.25 µg/mL (≈ 12.1 µM). Further, the results for the MIC (in the test with Staphylococcus aureus [4]; with Staphylococcus aureus [5]; in test [6]) were 0.78 µg/mL (≈ 1.51 µM), 1.56 µg/mL (≈ 3.02 µM) and 3.12 µg/mL (≈ 6.04 µM), respectively.

Source of the values: ChEMBL document CHEMBL4814057, “4-4-(Anilinomethyl)-3-[4-(trifluoromethyl)phenyl]-1H-pyrazol-1-ylbenzoic acid derivatives as potent anti-gram-positive bacterial agents” (Eur J Med Chem, 2021).
